The source made the active and inactive calls. The calls are words filed in the database; no cut-off is given here.
Experiments:
[1] = biological target: T1, Amyloid-beta precursor protein (Homo sapiens, UniProt P05067); assay: Inhibition of self-induced amyloid beta 42 (unknown origin) aggregation measured for 24 hrs by thioflavin T-based fluorescence spectroscopic analysis
[2] = biological target: T1, Amyloid-beta precursor protein; assay: Inhibition of self-induced amyloid beta 40 (unknown origin) aggregation measured for 24 hrs by thioflavin T-based fluorescence spectroscopic analysis
[3] = biological target: T1, Amyloid-beta precursor protein; assay: Inhibition of nucleation-dependent amyloid beta 40 (unknown origin) aggregation at 1 to 25 uM measured for 24 hrs by thioflavin T-based fluorescence spectroscopic analysis
Method in brief: (§1)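 Aβ peptide at 5 μM incubated with test compound (1, 5 or 25 μM) in phosphate buffer pH 7.4 at 37 °C for 24 h; aggregation monitored by ThT fluorescence (excitation 440 nm, emission 490 nm). IC50 calculated from ThT signal; mean of triplicate readings from three independent experiments.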

[4] = biological target: T1, Amyloid-beta precursor protein; assay: Inhibition of amyloid beta 42 (unknown origin) aggregation assessed as time at which fluorescence intensity reaches the midpoint between pre and post aggregation baseline growth phase at 25 uM measured for 24 hrs by thioflavin T-based fluorescence spectroscopic analysis
Method in brief: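 Aβ42 at 5 μM with compound at 25 μM in phosphate buffer pH 7.4, 37 °C, followed 24 h by ThT fluorescence (ex 440/em 490 nm). t50 taken as the time at which fluorescence reaches the midpoint between pre- and postaggregation baselines of the growth phase. Three independent experiments in triplicate.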

[5] = biological target: T1, Amyloid-beta precursor protein; assay: Potency index, ratio of curcumin IC50 for amyloid beta 40 (unknown origin) aggregation to compound IC50 for amyloid beta 40 (unknown origin) aggregation
[6] = biological target: T1, Amyloid-beta precursor protein; assay: Inhibition of amyloid beta 40 (unknown origin) aggregation at 25 uM after 24 hrs by transmission electron microscopy
Method in brief: (§2)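 Aβ40 or Aβ42 at 25 μM, alone or with 25 μM compound, incubated 24 h at 37 °C in phosphate buffer pH 7.4; fibril and aggregate morphology then imaged by transmission electron microscopy.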

[7] = biological target: T1, Amyloid-beta precursor protein; assay: Inhibition of amyloid beta 42 (unknown origin) aggregation at 25 uM after 24 hrs by transmission electron microscopy; method in brief: as §2
[8] = biological target: T1, Amyloid-beta precursor protein; assay: Potency index, ratio of curcumin IC50 for amyloid beta 42 (unknown origin) aggregation to compound IC50 for amyloid beta 42 (unknown origin) aggregation
[9] = biological target: T1, Amyloid-beta precursor protein; assay: Induction of self-induced amyloid beta 40 (unknown origin) aggregation measured for 24 hrs by thioflavin T-based fluorescence spectroscopic analysis; method in brief: as §1
[10] = biological target: T1, Amyloid-beta precursor protein; assay: Induction of self-induced amyloid beta 42 (unknown origin) aggregation measured for 24 hrs by thioflavin T-based fluorescence spectroscopic analysis; method in brief: as §1

T1 sequence (P05067 whole entry): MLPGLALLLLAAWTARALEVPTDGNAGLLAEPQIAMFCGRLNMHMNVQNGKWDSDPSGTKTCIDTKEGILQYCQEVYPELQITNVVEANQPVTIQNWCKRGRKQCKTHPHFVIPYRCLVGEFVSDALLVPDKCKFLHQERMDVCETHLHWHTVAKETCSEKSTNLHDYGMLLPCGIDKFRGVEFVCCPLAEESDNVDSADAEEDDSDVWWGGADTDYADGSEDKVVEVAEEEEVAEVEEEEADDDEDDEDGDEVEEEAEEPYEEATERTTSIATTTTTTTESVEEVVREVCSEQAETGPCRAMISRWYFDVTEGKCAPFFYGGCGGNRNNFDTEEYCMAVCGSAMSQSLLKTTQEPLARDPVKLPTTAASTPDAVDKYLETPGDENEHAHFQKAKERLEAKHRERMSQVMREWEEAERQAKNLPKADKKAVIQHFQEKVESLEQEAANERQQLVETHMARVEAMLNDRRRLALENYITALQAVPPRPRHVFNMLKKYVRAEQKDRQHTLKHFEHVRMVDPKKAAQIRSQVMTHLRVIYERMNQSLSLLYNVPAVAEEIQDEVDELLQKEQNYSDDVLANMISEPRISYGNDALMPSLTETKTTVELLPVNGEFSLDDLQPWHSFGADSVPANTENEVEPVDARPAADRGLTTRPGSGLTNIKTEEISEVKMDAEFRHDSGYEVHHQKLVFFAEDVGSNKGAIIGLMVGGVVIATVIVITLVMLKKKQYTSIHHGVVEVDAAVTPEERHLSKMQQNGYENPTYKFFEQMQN

| Compound | IC50 ([1]; read-out: IC50) | IC50 [2] | also measured |
| --- | --- | --- | --- |
| Nc1nc(NCCc2ccccc2)nc2ccccc12 | > 25 µM | 14.9 µM |  |
| Nc1nc(NCc2cccc(Cl)c2)nc2ccccc12 | 13.4 µM | 5.9 µM |  |
| Nc1nc(NCC2CCCCC2)c2ccccc2n1 | > 25 µM | 13.6 µM |  |
| Nc1nc(NCc2ccc(C(F)(F)F)cc2)nc2ccccc12 | 5.3 µM | 2.3 µM |  |
| CC(C)Nc1nc(N)nc2ccccc12 |  | 10.2 µM | IC50 [1]: Not Active |
| Nc1nc(NCC2CCCCC2)nc2ccccc12 | > 25 µM | > 25 µM |  |
| Nc1nc(NCCc2ccccc2)c2ccccc2n1 | > 25 µM | 7.8 µM |  |
| Nc1nc(NCc2cccc(F)c2)nc2ccccc12 | 14.7 µM | 11.3 µM |  |
| COc1cccc(CNc2nc(N)c3ccccc3n2)c1 | > 25 µM | > 25 µM |  |
| CC(C)Nc1nc(N)c2ccccc2n1 | > 25 µM | > 25 µM |  |
| Cc1cccc(CNc2nc(N)c3ccccc3n2)c1 | > 25 µM | > 25 µM |  |
| Nc1nc(NCc2ccccc2)nc2ccccc12 | 8.4 µM | 2.2 µM |  |
| CCCNc1nc(N)nc2ccccc12 |  | 14.9 µM | IC50 [1]: Not Active |
| Nc1nc(N)c2ccccc2n1 |  |  | Activity [9]: Active; Activity [10]: Active |
| CCCNc1nc(N)c2ccccc2n1 | > 25 µM | > 25 µM |  |
| Nc1nc(NCc2cccc(C(F)(F)F)c2)nc2ccccc12 | 13.8 µM | 12.5 µM |  |
| Nc1nc(NCc2cccc(Br)c2)nc2ccccc12 | 2.7 µM | 1.5 µM | inhibition [1]: Dose-dependent effect; TIME [4]: 6 h; inhibition [2]: Dose-dependent effect |
| O=S(=O)(O)c1cc(S(=O)(=O)O)c2c(/N=N/c3ccccc3)c(O)ccc2c1 [ORANGE G SODIUM] | 8.7 µM | 3 µM |  |

Second part, led by results:

| IC50 ([1]; read-out: IC50) | IC50 [2] | Compound | also measured |
| --- | --- | --- | --- |
| > 25 µM | 3.1 µM | Nc1nc(NCc2ccc(F)cc2)c2ccccc2n1 |  |
| > 25 µM | 1.9 µM | Nc1nc(NCc2ccc(C(F)(F)F)cc2)c2ccccc2n1 |  |
| > 25 µM | > 25 µM | Nc1nc(NCc2ccc(F)cc2)nc2ccccc12 |  |
| 22.3 µM | 0.58 µM | Nc1nc(NCc2cccc(Br)c2)c2ccccc2n1 | inhibition [3]: Active; TIME [4]: 2.6 h |
| > 25 µM | 3.6 µM | Cc1cccc(CNc2nc(N)nc3ccccc23)c1 |  |
| 21 µM | 3.5 µM | Nc1nc(NCc2cccc(C(F)(F)F)c2)c2ccccc2n1 |  |
| > 25 µM | 6.8 µM | COc1ccc(CNc2nc(N)c3ccccc3n2)cc1 |  |
| > 25 µM | 0.62 µM | Nc1nc(NCc2ccc(Cl)cc2)c2ccccc2n1 | Ratio IC50 [5]: 2.4 |
| > 25 µM | 2.8 µM | Nc1nc(NCc2cccc(F)c2)c2ccccc2n1 |  |
| 8.1 µM | 0.93 µM | Nc1nc(NCc2ccc(Cl)cc2)nc2ccccc12 |  |
| 14.8 µM | 0.08 µM | Nc1nc(NCc2ccc(Br)cc2)c2ccccc2n1 | Ratio IC50 [5]: 18; inhibition [3]: Active; TIME [4]: 3.5 h; inhibition [6]: Active; inhibition [7]: Active |
| > 25 µM | 3.9 µM | Cc1ccc(CNc2nc(N)nc3ccccc23)cc1 |  |
| 1.7 µM | 1.7 µM | Nc1nc(NCc2ccc(Br)cc2)nc2ccccc12 | inhibition [1]: Dose-dependent effect; inhibition [4]: Active; Ratio IC50 [8]: 1.8; inhibition [6]: Active; inhibition [2]: Dose-dependent effect; inhibition [7]: Active |
|  | 20.6 µM | COc1cccc(CNc2nc(N)nc3ccccc23)c1 | IC50 [1]: Not Active |
| 22.5 µM | 13.1 µM | Cc1ccc(CNc2nc(N)c3ccccc3n2)cc1 |  |
| > 25 µM | 4.8 µM | Nc1nc(NCc2ccccc2)c2ccccc2n1 |  |
| > 25 µM | 1.9 µM | Nc1nc(NCc2cccc(Cl)c2)c2ccccc2n1 |  |
| > 25 µM | 1.1 µM | COc1ccc(CNc2nc(N)nc3ccccc23)cc1 |  |
